Screening data (PubChem)
Shown are actives, neighbours in structure and some others; about 4% of the full set was active somewhere.
TAAR1 antagonist = antagonists of human TAAR1; Q96RJ0; CHO RD-HGA16 TAAR1, Fluo-8 calcium fluorescence, antagonist; inhibition, % at 3 µM; 360,000 compounds, 1.5% hits; AID 624466;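 active = inhibition above a per-plate cutoff, the mean inhibition of test compounds on that plate plus 3 SD, cut at about 49% in these data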;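 note: 0% = DMSO plus EC80 beta-PEA response and 100% = DMSO alone without agonist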
Target sequence (Q96RJ0 whole entry, looked up): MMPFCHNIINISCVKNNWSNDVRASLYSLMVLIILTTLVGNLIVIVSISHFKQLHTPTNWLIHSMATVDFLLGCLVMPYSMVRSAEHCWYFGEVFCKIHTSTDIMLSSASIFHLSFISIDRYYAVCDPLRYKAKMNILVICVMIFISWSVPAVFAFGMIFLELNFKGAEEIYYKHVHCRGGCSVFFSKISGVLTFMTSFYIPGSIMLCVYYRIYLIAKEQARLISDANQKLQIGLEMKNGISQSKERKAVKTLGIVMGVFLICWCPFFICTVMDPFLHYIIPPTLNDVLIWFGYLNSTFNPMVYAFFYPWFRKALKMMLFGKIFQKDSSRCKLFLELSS
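Test system – hTAAR1-expressing CHO RD-HGA16 cells, Gα16-coupled · Also added – β-PEA at EC80 concentration, post-compound challenge · Compound – 3 µM, single point · Incubation – dye loading 75 min at 37 °C, then 30 min room temperature · Measured by – Fluo-8 intracellular calcium dye fluorescence, real-time kinetic reads · Benchmarks – vehicle and agonist controls · Replicates – singlicate, one well per test compound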
OX1R antag-1 = antagonists of human orexin 1 receptor; O43613; CHO/OX1R cells, Fluo-8 calcium fluorescence, orexin A; inhibition, % at 5 µM; 330,000 compounds, 0.43% hits; AID 434989;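 active = inhibition above its plate's threshold, mean inhibition of all tested compounds on the plate plus 3 SD, cut at about 37% in these data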;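 note: 0% = orexin A challenge wells and 100% = SB-334867-A antagonist wells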
NTR1 agonist = agonists of human neurotensin receptor NTR1. P30989. NTR1-U2OS beta-arrestin-GFP spot imaging, agonist mode. activation, % at 20 µM. 330,000 compounds, 0.17% hits. AID 493036;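 active = activation at or above 40% of the spot to cytoplasm intensity ratio, with at least 20 cells analyzed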;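 note: 0% = DMSO without peptide and 100% = 100 nM NTR1 peptide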
Target sequence (P30989 whole entry, looked up): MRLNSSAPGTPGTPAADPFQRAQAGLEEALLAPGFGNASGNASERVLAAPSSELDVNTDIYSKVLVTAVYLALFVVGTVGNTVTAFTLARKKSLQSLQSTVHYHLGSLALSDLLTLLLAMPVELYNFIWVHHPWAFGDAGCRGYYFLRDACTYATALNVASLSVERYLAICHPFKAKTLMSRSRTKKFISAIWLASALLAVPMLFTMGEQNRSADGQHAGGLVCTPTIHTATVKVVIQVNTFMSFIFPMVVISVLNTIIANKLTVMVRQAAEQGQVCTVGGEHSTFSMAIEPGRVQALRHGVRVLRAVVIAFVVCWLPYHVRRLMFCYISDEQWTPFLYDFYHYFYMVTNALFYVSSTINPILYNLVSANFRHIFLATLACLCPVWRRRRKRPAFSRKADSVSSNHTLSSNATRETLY
CHO parental Ca = signal in parental CHO cells, OX1R antagonist counter-screen. parental CHO-K1, ATP-induced calcium, Fluo-8 fluorescence. AID 463079. inhibition, % at 5.6 µM. 330,000 compounds, 0.63% hits;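 active = inhibition above that plate's mean sample inhibition plus 3 SD, cut at about 26% in these data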;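 note: 0% = ATP-challenged DMSO wells and 100% = DMSO wells without ATP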
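test system = CHO parental line | reagent = ATP stimulus | measured by = intracellular calcium via Fluo-8 no-wash fluorescent dye | control set = ATP and no-ATP DMSO wells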
OX1R antag-2 = OX1R (human) antagonism | O43613 | OX1R-expressing cells, FRET antagonist read-out | inhibition, % at 6.6 µM | 330,000 compounds, 1.8% hits | AID 485270; in the data active = inhibition mostly above about 38%, no sharp cut-off; inactive = mostly below about 40%;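 note: 0% = agonist challenge alone and 100% = reference antagonist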
TAAR1 ag = agonists of human TAAR1; 360,000 compounds, 0.99% hits; Q96RJ0; activation, % at 3 µM; CHO RD-HGA16 TAAR1, Fluo-8 calcium fluorescence; vehicle wells 0%, saturating PEA agonist 100%;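 active = activation above the mean activation of all test compounds in the run plus 3 SD, cut at about 38% in these data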
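Assay system – CHO-derived RD-HGA16 cells with stable Gα16 and human TAAR1 · Compound dosing – one-point dosing at 3 µM (nominal) · Incubation – 17-24 h seeding, 75 min 37 °C dye, 30 min RT · Measured by – kinetic Fluo-8 calcium fluorescence · Control set – DMSO vehicle as 0%, PEA at EC100 as 100% · Repeats – single well for each compound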
TAAR1 ag confirm = human TAAR1 agonism, confirmed | AID 651783 | activation, % at 3 µM | 2,400 compounds, 82% hits | shares compounds with TAAR1 ag | CHO RD-HGA16 TAAR1, Fluo-8 calcium fluorescence; scaled: DMSO 0%, maximal phenethylamine 100%;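 active = activation above a cutoff set at the run's mean compound activation plus 3 SD, cut at about 39% in these data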
Ga16 nonsel ag = counter-screen for TAAR1 agonists: nonselective agonists in parental cells | 2,400 compounds, 50% hits | shares compounds with TAAR1 ag | CHO-Ga16 parental, Fluo-8 calcium fluorescence; normalized to maximal ATP response, DMSO zero | activation, % at 3 µM;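 active = activation above the run cutoff, the mean activation over all tested wells plus 3 SD, cut at about 12% in these data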;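 note: 0% = DMSO wells and 100% = maximal ATP response on the peak over basal ratio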
TAAR1 desensitize = TAAR1 response desensitization, agonist counter-screen | shares compounds with TAAR1 ag | CHO RD-HGA16 hTAAR1, Fluo-8 calcium, beta-PEA response inhibition | inhibition, % at 3 µM | 2,400 compounds, 46% hits;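 active = inhibition above the run cutoff, the mean inhibition of all test compounds plus 3 SD, cut at about 49% in these data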;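 note: beta-PEA stimulus applied at its EC80; loss of beta-PEA calcium signal after compound pretreatment read as receptor desensitization; 0% = DMSO with beta-PEA at EC80 and 100% = DMSO alone without agonist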
Ga16 nonsel ant = nonselective Ga16 antagonist in TAAR1 agonist counter-screen | 2,400 compounds, 39% hits | inhibition, % at 3 µM | AID 651952 | CHO-Ga16 ATP-induced calcium, Fluo-8 fluorescence | shares compounds with TAAR1 ag;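 active = inhibition above the plate's mean compound inhibition plus 3 SD, computed per plate, cut at about 22% in these data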;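 note: 0% = EC80 ATP with DMSO and 100% = DMSO wells without ATP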
* hit, by the source's call; . = no result given; + = active, no number.

SMILES	TAAR1 antagonist	OX1R antag-1	NTR1 agonist	CHO parental Ca	OX1R antag-2	TAAR1 ag	TAAR1 ag confirm	Ga16 nonsel ag	TAAR1 desensitize	Ga16 nonsel ant
COc1ccc(C(=O)CC(=O)C(=O)Nc2ccccc2Cl)cc1	8.2	-25.9	.	-7.5	-2.6	35.3	.	.	.	.
Cn1ccnc1SCC(=O)Nc1cc(F)ccc1F	-11.7	6.0	0.7	0.3	-0.3	1.2	.	.	.	.
O=C(Cn1sc2ccccc2c1=O)Nc1ccc(F)cc1	16.9	.	.	.	.	54.8*	59.1*	39.1*	32.6	21.7*
O=Nc1ccc(Cl)cn1	-9.9	.	.	.	.	3.8	.	.	.	.
COc1ccc(/C=C/C(=O)Nc2ccccc2C(F)(F)F)cc1	28.9	-13.0	-1.0	-7.5	2.4	47.8*	16.3	9.5	19.3	16.2
O=C(N[C@H](Cc1ccccc1)C(=O)NCC1CCCCC1)[C@H]1O[C@@H](n2ccc(=O)[nH]c2=O)[C@H](O)[C@@H]1O	-13.5	.	.	.	.	0.0	.	.	.	.
CCn1c2ccccc2c2cc(/C=N/NC(=O)c3ccc(O)cc3)ccc21	29.8	9.3	20.4	-21.0	75.6*	47.2*	47.3*	2.3	29.2	12.8
CC(C)(C)S(=O)(=O)N1Cc2cc(CO)ccc2[C@H]1CCO	-12.4	.	.	.	.	2.7	.	.	.	.
CCOc1ccc(-c2cc(N)n(S(=O)(=O)c3cccc4nsnc34)n2)cc1	-5.1	-38.6	-0.4	-24.6	18.2	-3.1	.	.	.	.
CN(C)S(=O)(=O)c1cccc(CNCC2COc3ccccc3O2)c1 (stereo unspecified)	-13.2	-14.7	0.8	-14.3	-3.7	58.8*	88.4*	21.1*	33.8	2.5
O=C(Cn1sc2ccccc2c1=O)Nc1ccc(Cl)cc1	45.8	.	.	.	.	54.7*	54.6*	29.6*	23.1	28.9*
Cn1c(=O)n(C)c2cc(NC(=O)CSc3nc4ccccc4c(=O)[nH]3)ccc21	-13.8	-11.2	1.9	-2.8	18.6	3.9	.	.	.	.
O=C(CCC(=O)Nc1ccc(Br)cc1)N/N=C/c1ccccc1F	7.0	-30.7	0.3	-13.7	10.0	6.7	.	.	.	.
Cc1ccc(O)c(NC(=S)NC(=O)Cc2ccc(Cl)cc2)c1	105.6*	107.2*	13.6	99.3*	-13.2	155.3*	140.1*	117.2*	106.2*	101.7*
Nc1ccccc1SSc1ccccc1N	15.6	7.2	-0.2	-0.7	16.4	45.8*	34.3	10.9	2.5	6.8
COC(=O)C1=C(C)N(Cc2cccc(C(F)(F)F)c2)C(=NCc2cccc(C(F)(F)F)c2)NC1c1ccc(Cl)cc1 (stereo unspecified)	5.9	.	.	.	.	10.9	.	.	.	.
Cn1c(N/N=C/c2cccs2)cc(=O)n(C)c1=O	-1.2	-7.2	0.0	1.8	14.7	45.3*	62.0*	2.5	14.5	6.3
C[C@@H]1COc2cc(N3CCCC3)ccc2S(=O)(=O)N1	26.9	.	.	.	.	-0.8	.	.	.	.
COc1cc(OC)c(NC(=O)C(Sc2nc(C)cc(C)c2C#N)c2ccccc2)cc1Cl (stereo unspecified)	-6.5	.	.	.	.	2.7	.	.	.	.
COc1ccc(C(CNc2nc(-c3cccnc3)nc3ccccc23)N(C)C)cc1 (stereo unspecified)	15.6	-19.8	0.0	-21.1	16.6	0.8	.	.	.	.
O=C(Nc1ccccc1F)c1ccc(OCc2ccccc2)cc1	.	-4.1	-1.0	9.7	7.6	.	.	1.2	.	13.0
CCc1c(Cc2ccccc2)ncn1CCc1ccccc1OC	-0.8	.	.	.	.	51.8*	74.8*	2.0	21.0	10.4
O=C(NC(=S)NNC(=O)c1ccccc1O)c1ccc(F)cc1	20.6	-0.1	-0.4	4.1	16.0	90.0*	54.5*	58.4*	20.1	21.9*
O=C(Nc1ccncc1)c1cn(-c2ccccc2)nc1-c1cccs1	40.5	-3.9	8.7	8.8	27.1	19.3	.	.	.	.
O=C(Nc1ccccc1)Nc1ccncc1	53.0*	0.7	1.1	1.5	8.4	81.8*	97.0*	6.1	86.3*	7.9
SMILES	TAAR1 antagonist	OX1R antag-1	NTR1 agonist	CHO parental Ca	OX1R antag-2	TAAR1 ag	TAAR1 ag confirm	Ga16 nonsel ag	TAAR1 desensitize	Ga16 nonsel ant
Cn1cccc1/C=C1\CCC/C(=C\c2cccn2C)C1=O	88.4*	92.5*	-2.9	70.1*	24.8	164.7*	33.0	36.2*	35.7	46.1*
CCOc1cccc(-c2c(C(=O)N/N=C(\C)c3cccs3)nnn2-c2nonc2N)c1	88.2*	-12.8	5.2	-15.2	-1.5	132.0*	134.1*	98.1*	96.6*	69.8*
O=C(NC1CCCCC1)C(=S)NCCc1ccccc1	33.0	-24.5	1.0	-16.2	14.3	58.1*	75.7*	1.5	62.1*	20.4
CCOc1cc(C(=O)N/N=C/c2ccoc2)cc(OCC)c1OCC	-0.8	.	-0.3	.	.	-1.4	.	.	.	.
NC(Cc1ccc(F)cc1)c1csc(NC(=O)NC(c2ccccc2)c2ccccc2)n1 (stereo unspecified)	67.8*	.	.	.	.	56.4*	25.1	23.0*	35.4	44.7*
CCN(CCOC(=O)Nc1ccc(Cl)cc1)C(=O)Nc1ccc(Cl)cc1	10.3	.	.	.	.	5.1	.	.	.	.
CC(=O)Nc1cccc(NC(=O)C(=O)NCC(c2ccco2)N2CCc3ccccc3C2)c1 (stereo unspecified)	0.7	-29.2	1.3	-4.5	8.9	56.6*	62.9*	10.5	53.5*	30.8*
O=C(c1cccnc1)N1CCc2ccccc2C1	-5.7	-5.0	-1.9	-3.6	26.2	59.4*	40.3*	1.9	3.1	7.8
O=C(CCCC(=O)c1ccccc1)NCCc1ccccc1	74.9*	-17.3	-1.0	-11.7	9.5	46.7*	50.0*	14.9*	89.5*	14.2
COc1ccc(CN2C(=O)C(C)Nc3ncnc(N4CCc5ccccc5C4)c32)cc1 (stereo unspecified)	15.9	.	.	.	.	53.0*	43.8*	0.8	-3.0	15.9
Cc1ccnc(NC(=O)c2cc(S(=O)(=O)NCc3ccccc3)ccc2C)c1	4.6	-5.3	-0.7	-20.2	21.7	2.4	.	.	.	.
COc1ccc(N(CC(=O)NCCc2ccc(OC)c(OC)c2)S(=O)(=O)c2ccc(OC)c(OC)c2)cc1	18.5	-41.7	0.0	-30.6	23.2	7.9	.	.	.	.
